Laboratory results from ChEMBL document CHEMBL3085676, “Self-assembly to function: design, synthesis, and broad spectrum antimicrobial properties of short hybrid E-vinylogous lipopeptides” (J Med Chem, 2013).
Values after ≈ are worked out from the molar mass of the structure shown. Active and inactive are the calls of the source. The calls are words filed in the database; no cut-off is given here. Where a SMILES comes first, the peptide text is derived from it. The star is where a group is joined. Octanoyl = CCCCCCCC(=O)*

Tests used:
[1] = tested on: Salmonella typhimurium; assay: Antibacterial activity against Salmonella typhimurium NCIM 2501 after 18 to 20 hrs by broth dilution assay; format: functional, Salmonella enterica subsp. enterica serovar Typhimurium; details: Salmonella enterica
In short: (§1)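 Two-fold serial dilutions in Mueller-Hinton broth, run in triplicate. Overnight 37 °C cultures diluted to 10⁶ CFU/mL and added 1:1 to the peptide, then incubated at 37 °C for 18-20 h. Growth was read as absorbance at 492 nm against no-peptide controls. MIC taken as the lowest concentration giving complete inhibition or killing. Reproducible across three independent triplicates.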

[2] = tested on: Candida albicans; assay: Antifungal activity against Candida albicans NCIM 3471 assessed as disruption of cell membrane by atomic force microscopic analysis; format: functional, organism-based
In short: (§2)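 E. coli grown in MHB and C. albicans in potato dextrose broth were pelleted and resuspended in deionized water. Cells incubated with 50 µM peptide at 37 °C for 1 h, dried 30 min at 25 °C on poly-L-lysine glass, and imaged by AFM in intermittent contact mode. Peptide-free cells served as control.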

[3] = tested on: Pseudomonas aeruginosa; assay: Antibacterial activity against Pseudomonas aeruginosa NCIM 5029 after 18 to 20 hrs by broth dilution assay; format: functional; in short: as §1
[4] = tested on: Klebsiella pneumoniae; assay: Antibacterial activity against Klebsiella pneumoniae NCIM 2957 after 18 to 20 hrs by broth dilution assay; format: functional; in short: as §1
[5] = tested on: Nakaseomyces glabratus; assay: Antifungal activity against Candida glabrata NCIM 3237 after 48 to 72 hrs; format: functional
In short: (§3)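 Peptide in water was serially diluted two-fold in potato dextrose broth and mixed 1:1 with yeast suspension at 2×10³ CFU/ml. Incubated at 25 °C for 48-72 h, with growth read as absorbance at 620 nm against a peptide-free culture. MIC was the lowest concentration giving complete growth inhibition. Run in triplicate.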

[6] = tested on: Saccharomyces cerevisiae; assay: Antifungal activity against Saccharomyces cerevisiae NCIM 3454 after 48 to 72 hrs; format: functional; in short: as §3
[7] = tested on: Cryptococcus neoformans; assay: Antifungal activity against Cryptococcus neoformans NCIM 3542 after 48 to 72 hrs; format: functional; in short: as §3
[8] = tested on: Candida albicans; assay: Antifungal activity against Candida albicans NCIM 3471 after 48 to 72 hrs; format: functional; in short: as §3
[9] = tested on: Escherichia coli; assay: Antibacterial activity against Escherichia coli K-12 NCIM 2563 after 18 to 20 hrs by broth dilution assay; format: functional; in short: as §1
[10] = tested on: Staphylococcus aureus; assay: Antibacterial activity against Staphylococcus aureus NCIM 5021 after 18 to 20 hrs by broth dilution assay; format: functional; in short: as §1
[11] = tested on: Escherichia coli; assay: Antibacterial activity against Escherichia coli K-12 NCIM 2563 assessed as disruption of cell membrane at 50 uM after 1 hr by atomic force microscopic analysis; format: functional, organism-based; in short: as §2
[12] = tested on: Escherichia coli; assay: Antibacterial activity against Escherichia coli NCIM 2065 after 18 to 20 hrs by broth dilution assay; format: functional; in short: as §1
[13] = Hemolytic activity in human RBC after 1 hr; format: ADME, cell-based; details: erythrocyte
In short: (§4)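 Fresh EDTA-collected human RBCs washed four times in Tris-buffered saline (10 mM Tris, 150 mM NaCl, pH 7.2) and used at 4% v/v, mixed 1:1 with two-fold serially diluted peptide (top 100 µg/ml before mixing). Incubated at 37 °C for 1 h and centrifuged; supernatant hemoglobin read at 540 nm. Buffer and 1% Triton-X served as negative and positive controls. Percent hemolysis = (A−A_N)/(A_P−A_N)×100. Run in duplicate.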

[14] = tested on: Escherichia coli; assay: Antibacterial activity against Escherichia coli expressing pUC19 plasmid assessed as disruption of cytoplasmic membrane at 20 ug/mL after 1 hr by beta-galactosidase leakage assay; format: functional, organism-based
In short: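 E. coli TOP10 transformed with pUC19 (lacZ) grown in LB with 100 µg/ml ampicillin at 37 °C to A660 0.6, then washed three times. Peptide stock (200 µg/ml) added 1:10 to cells and incubated at 37 °C for 1 h. After centrifugation, supernatant was mixed with 4-methylumbelliferyl substrate and fluorescence followed for 1 h. Initial velocities used; water blank; triplicates.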

[15] = Hemolytic activity in human RBC at 100 ug/ml after 1 hr; format: ADME, cell-based; details: erythrocyte; in short: as §4
[16] = tested on: Escherichia coli; assay: Antibacterial activity against Escherichia coli K-12 NCIM 2563 at 50 uM after 60 mins by FITC uptake assay; format: functional, organism-based
In short: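 E. coli grown in MHB to OD 0.6, washed, and suspended at 2×10⁷ cfu/ml in 10 mM sodium phosphate pH 7.4. Cells incubated with 50 µM peptide at 37 °C for 60 min, then immobilized on poly-L-lysine slides for 50 min at 30 °C. FITC (10 µg/ml) added, slides washed, and cells examined by fluorescence microscopy. Solvent-treated control.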

| MIC [1] | MIC [3] | MIC [4] | MIC [5] | MIC [6] | MIC [7] | MIC [8] | MIC [9] | MIC [10] | MIC [12] | Compound | Activity [2] | Activity [11] | HD10 [13] | Activity [14] | Activity [15] | Activity [16] |
| --- | --- | --- | --- | --- | --- | --- | --- | --- | --- | --- | --- | --- | --- | --- | --- | --- |
| > 100 µg/mL | > 100 µg/mL | > 100 µg/mL | 50 µg/mL (≈ 84.2 µM) | > 100 µg/mL | > 100 µg/mL | > 100 µg/mL | > 100 µg/mL | > 100 µg/mL | > 100 µg/mL | CCCCCCCC(=O)N[C@@H](C)/C=C/C(=O)N[C@@H](CCCCN)C(=O)N[C@@H](C)/C=C/C(=O)N[C@@H](CCCCN)C(N)=O | Active | Active | 58 µg/mL | – | – | – |
| 6.25 µg/mL (≈ 9.62 µM) | 6.25 µg/mL (≈ 9.62 µM) | 3.12 µg/mL (≈ 4.8 µM) | 6.25 µg/mL (≈ 9.62 µM) | 3.12 µg/mL (≈ 4.8 µM) | 6.25 µg/mL (≈ 9.62 µM) | 3.12 µg/mL (≈ 4.8 µM) | 6.25 µg/mL (≈ 9.62 µM) | 6.25 µg/mL (≈ 9.62 µM) | 6.25 µg/mL (≈ 9.62 µM) | CCCCCCCCCCCC(=O)N[C@@H](C)/C=C/C(=O)N[C@@H](CCCCN)C(=O)N[C@@H](C)/C=C/C(=O)N[C@@H](CCCCN)C(N)=O | Active | Active | 48 µg/mL | inactive | – | – |
| > 100 µg/mL | > 100 µg/mL | > 100 µg/mL | > 100 µg/mL | > 100 µg/mL | > 100 µg/mL | > 100 µg/mL | > 100 µg/mL | > 100 µg/mL | > 100 µg/mL | CCCCCCCC(=O)N[C@@H](CC(C)C)C(=O)N[C@@H](CCCCN)C(=O)N[C@H](C(=O)N[C@@H](CCCCN)C(N)=O)C(C)C (Octanoyl-LKVK-NH2) | Active | Active | – | – | Non-toxic | – |

Second part, the molecule before the results:

| Compound | MIC [1] | MIC [3] | MIC [4] | MIC [5] | MIC [6] | MIC [7] | MIC [8] | MIC [9] | MIC [10] | MIC [12] | Activity [2] | Activity [11] | HD10 [13] | Activity [14] | Activity [15] | Activity [16] |
| --- | --- | --- | --- | --- | --- | --- | --- | --- | --- | --- | --- | --- | --- | --- | --- | --- |
| CC(=O)N[C@H](/C=C/C(=O)N[C@@H](CCCCN)C(=O)N[C@H](/C=C/C(=O)N[C@@H](CCCCN)C(N)=O)Cc1ccccc1)Cc1ccccc1 | > 100 µg/mL | > 100 µg/mL | > 100 µg/mL | > 100 µg/mL | > 100 µg/mL | > 100 µg/mL | > 100 µg/mL | > 100 µg/mL | > 100 µg/mL | > 100 µg/mL | Active | Active | – | – | Non-toxic | – |
| CCCCCCCC(=O)N[C@H](/C=C/C(=O)N[C@@H](CCCCN)C(=O)N[C@H](/C=C/C(=O)N[C@@H](CCCCN)C(N)=O)Cc1ccc(O)cc1)Cc1ccc(O)cc1 | 50 µg/mL (≈ 64.3 µM) | 50 µg/mL (≈ 64.3 µM) | 50 µg/mL (≈ 64.3 µM) | 25 µg/mL (≈ 32.1 µM) | 12.5 µg/mL (≈ 16.1 µM) | 25 µg/mL (≈ 32.1 µM) | 12.5 µg/mL (≈ 16.1 µM) | 25 µg/mL (≈ 32.1 µM) | 50 µg/mL (≈ 64.3 µM) | 25 µg/mL (≈ 32.1 µM) | Active | Active | 54 µg/mL | – | – | – |
| CCCCCCCC(=O)N[C@H](/C=C/C(=O)N[C@@H](CCCCN)C(=O)N[C@H](/C=C/C(=O)N[C@@H](CCCCN)C(N)=O)Cc1ccccc1)Cc1ccccc1 | 3.12 µg/mL (≈ 4.18 µM) | 3.12 µg/mL (≈ 4.18 µM) | 3.12 µg/mL (≈ 4.18 µM) | 3.12 µg/mL (≈ 4.18 µM) | 3.12 µg/mL (≈ 4.18 µM) | 3.12 µg/mL (≈ 4.18 µM) | 3.12 µg/mL (≈ 4.18 µM) | 1.56 µg/mL (≈ 2.09 µM) | 3.12 µg/mL (≈ 4.18 µM) | 1.56 µg/mL (≈ 2.09 µM) | Active | Active | 16 µg/mL | Active | – | Active |
